Measurements collected from several papers.
Lines come from different studies, so protocols differ.
Target: Acetylcholinesterase (ACHE, Homo sapiens, UniProt P22303)
Mode: inhibitor

SMILES	effect on	method	IC50
Cn1cc(-c2cc(C(=O)NN=Cc3ccccc3)no2)c2ccccc21	enzyme activity		> 100 µM
O=[N+]([O-])c1c[nH]c(-c2n[nH]c(=S)n2/N=C/c2ccc(Br)c(Cl)c2)c1	enzyme activity	Ellman	22.9 µM
Cn1cc(-c2cc(C(=O)NN=Cc3cccc(Br)c3)no2)c2ccccc21	enzyme activity		> 100 µM
O=[N+]([O-])c1c[nH]c(-c2n[nH]c(=S)n2/N=C/c2ccc(C(F)(F)F)cc2)c1	enzyme activity	Ellman	5.1 µM
COc1ccc(C(=O)NCCN2CCCCC2)cc1	enzyme activity	Ellman	5.6 µM
COc1ccc(S(=O)(=O)Oc2ccc(C=NNC(=O)c3ccc(F)cc3)cc2OC)cc1	enzyme activity	Ellman	0.0614 µM
C#CCN(C)CCCCCCCCOc1cccc(CN(C)c2c3c(nc4ccccc24)CCCC3)c1	enzyme activity	Ellman	4.33 µM
O=[N+]([O-])c1c[nH]c(-c2n[nH]c(=S)n2/N=C/c2ccc(Cl)c([N+](=O)[O-])c2)c1	enzyme activity	Ellman	13.2 µM
C#CCN(C)CCCOc1cccc(CN(C)c2c3c(nc4ccccc24)CCCC3)c1	enzyme activity	Ellman	2.82 µM
Cn1cc(-c2cc(C(=O)NN=Cc3ccccc3F)no2)c2ccccc21	enzyme activity		> 100 µM
O=C(NCCN1CCCCC1)c1ccccc1F	enzyme activity	Ellman	0.013 µM
COc1ccccc1C=NNC(=O)c1cc(-c2cn(C)c3ccccc23)on1	enzyme activity		34.2 µM
C#CCN(C)CCCCCOCc1ccc(CN(C)c2c3c(nc4ccccc24)CCCC3)cc1	enzyme activity	Ellman	4.84 µM
CSc1ccc(C=NNC(=O)c2cc(-c3cn(C)c4ccccc34)on2)cc1	enzyme activity		> 100 µM
CCN(CC)c1ccc(C=NNC(=O)c2ccc(F)cc2)c(OS(=O)(=O)c2ccc(OC)cc2)c1	enzyme activity	Ellman	0.0837 µM
C#CCN(C)CCCCOCc1ccc(CN(C)c2c3c(nc4ccccc24)CCCC3)cc1	enzyme activity	Ellman	2.36 µM

SMILES	effect on	method	IC50
Cn1cc(-c2cc(C(=O)NN=Cc3ccncc3)no2)c2ccccc21	enzyme activity		> 100 µM
C#CCN(C)CCOc1cccc(CN(C)c2c3c(nc4ccccc24)CCCC3)c1	enzyme activity	Ellman	4.21 µM
O=C(NCCN1CCCCC1)c1ccc([N+](=O)[O-])cc1	enzyme activity	Ellman	2.4 µM
O=[N+]([O-])c1c[nH]c(-c2n[nH]c(=S)n2/N=C/c2cc(Cl)cc(Cl)c2)c1	enzyme activity	Ellman	13.6 µM
COC(=O)c1cc(N(C)C(=O)c2ccn3ncc(-c4ccc(C(=O)O)cc4)c3c2)ccc1Cl	cell-free assay		> 30 µM
O=C(NCCN1CCCCC1)c1ccc(F)cc1	enzyme activity	Ellman	3.1 µM
O=[N+]([O-])c1c[nH]c(-c2n[nH]c(=S)n2/N=C/c2c(O)cc(O)cc2O)c1	enzyme activity	Ellman	6.2 µM
O=C(NCCN1CCCCC1)c1ccccc1Cl	enzyme activity	Ellman	0.09 µM
O=[N+]([O-])c1c[nH]c(-c2n[nH]c(=S)n2/N=C/c2ccc(Oc3ccccc3)cc2)c1	enzyme activity	Ellman	19.3 µM
COc1ccc(S(=O)(=O)Oc2ccccc2C=NNC(=O)c2ccc(F)cc2)cc1	enzyme activity	Ellman	0.107 µM
O=C(NCCN1CCCCC1)c1ccc(Cl)cc1	enzyme activity	Ellman	46 µM
C#CCN(C)CCCCCCOCc1ccc(CN(C)c2c3c(nc4ccc(C)cc24)CCCC3)cc1	enzyme activity	Ellman	45.8 µM
O=[N+]([O-])c1c[nH]c(-c2n[nH]c(=S)n2/N=C/c2ccc(F)c([N+](=O)[O-])c2)c1	enzyme activity	Ellman	15.5 µM
C#CCN(C)CCCCCCCOc1cccc(CN(C)c2c3c(nc4ccccc24)CCCC3)c1	enzyme activity	Ellman	1.14 µM
CN(C)c1ccc(/C=N/n2c(-c3cc([N+](=O)[O-])c[nH]3)n[nH]c2=S)c(O)c1	enzyme activity	Ellman	21.2 µM
